High-throughput results deposited in PubChem BioAssay by several laboratories.
Mot1-301 SUMO: blocks SUMOylation pathway, rescuing yeast Mot1-301 growth | growth rescue, % at 18.8 µM | S. cerevisiae Mot1-301 growth rescue, ATP luminescence, 38.5C; percent above DMSO median, 100 means doubled | 320,000 compounds, 1% hits | AID 2716;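 active = every valid replicate shows activation above 250% relative to neutral control wells; inactive = the rest, any valid replicate at or below 250%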;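 also: OY570 slx delta 5 strain wells were the positive control but not used for scaling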
WT yeast gro inh: growth inhibition of WT yeast, mitochondrial fusion screen; 190,000 compounds, 2.1% hits; inhibition, % at 10 µM; AID 1362; mitochondrial fusion phenotypic screen, WT strain; in the data active = inhibition above about 58%; tested in S. cerevisiae
Beta cell apopt: beta cell apoptosis inhibition | INS-1E cytokine-induced death, ATP luminescence, 48 h; percent of positive-control rescue, neutral wells zero | protection from apoptosis, % (concentration not given with the values) | 300,000 compounds, 0.8% hits | AID 435005;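 active = Every replicate reaches about 75%, or at least half do and their mean reaches it too, limit read from the data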;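 also: 0% = cytokine-treated negative control wells and 100% = positive control rescue; higher means more ATP so stronger rescue from cytokine killing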
Efflux pump mplx: antifungal efflux pump inhibition, Nile Red retention; S. cerevisiae Candida pump triplex; inhibition, % at 10 µM; 330,000 compounds, 0.44% hits; AID 485275;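 active = plate passing quality check with inhibition over a set limit, or well fluorescence over plate mean plus 4 SD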;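 also: Nile Red retained in pooled yeast measured as flow cytometry median fluorescence; 0% = buffer negative control and 100% = Enniatin B positive control; higher means more Nile Red kept so more efflux inhibition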
T cruzi repl: T. cruzi replication inhibition; inhibition, % (no concentration beside the values); AID 1885; T. cruzi beta-gal in NIH3T3, luminescence, 90 h; 300,000 compounds, 1.4% hits;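 active = mean inhibition across valid replicates above about 55%, limit read from the data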;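 also: signal also drops with host cell toxicity which is not excluded here; 0% = plate median of DMSO wells and 100% = zero luminescence signal; higher percent means less beta-gal luminescence so fewer parasites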
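Assay system: NIH/3T3 host cells with β-galactosidase reporter T. cruzi; input: 5,000 host fibroblasts per well; compound: single 50 nL compound addition per well in DMSO; timing: ≥90 h infection period, 3 h prior cell attachment; measured by: GalScreen β-gal luminescence, detergent lysis, 60 min; evaluation: percent inhibition of parasite-derived β-gal signal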
CSC inhib: cancer stem cell inhibition; cancer stem cell-like cells viability, luminescence; inhibition, % at 7.5 µM; 300,000 compounds, 1.1% hits; in the data active = inhibition above about 75%; tested in HMLE shEcad cells
Active calls of the source: *; ? = inconclusive; · = no result shown. Compounds with a hit are over-represented: about 4.8% of the library has one in this group of screens.

SMILES | Mot1-301 SUMO | WT yeast gro inh | Beta cell apopt | Efflux pump mplx | T cruzi repl | CSC inhib
C/C(=N\Nc1nc(C)cc(-c2ccccc2)n1)c1cccc(N)c1 | 7.7 | · | 88.9* | 0.0 | -11.6 | 9.6
O=[N+]([O-])c1ccc(/C=[N+](\[O-])CCO)o1 | -14.1 | · | · | -0.4 | 59.2* | 2.9
CC(C)NCC(=O)C12CC3CC(CC(C3)C1)C2 | -2.2 | · | -7.8 | 0.0 | 10.9 | -5.5
CCn1c(C)c(C)c2cc(C(=O)N3CCc4ccccc4C3)ccc21 | -2.8 | · | 113.3* | -0.1 | 5.0 | 62.2
CN(C)S(=O)(=O)c1cccc(N=C2NN=C(c3ccccc3)CS2)c1 | -4.9 | 19.5 | 90.8* | -0.2 | · | 16.7
CC(C)(C)c1ccc(S(=O)(=O)Nc2ccc(Cc3ccncc3)cc2)cc1 | -2.7 | 58.8* | 37.2 | 0.0 | 24.9 | 20.5
Cc1cc(=O)[nH]c(N=N/C(=N/Nc2ccccc2C)c2ccccc2)n1 | · | 23.3 | 93.2* | 0.2 | 40.3 | -10.7
Cc1ccc(S(=O)(=O)N2CCN(C(=O)c3n[nH]c4ccccc34)CC2)cc1 | -9.0 | · | 0.8 | -0.1 | · | ·
Cc1c(C)n(CCc2ccccc2)c2ncnc(NCCCN(C)C)c12 | 330.5 | · | 3.0 | 0.5 | 31.4 | 76.5*
Cc1cc(NC(=O)CCCn2cnc([N+](=O)[O-])n2)no1 | 0.2 | -2.9 | 0.6 | 0.0 | 57.9* | -2.1
Cc1c(C(=O)Nc2ccc(-c3nnc4n3CCCCC4)cc2)oc2c1ccc1ccccc12 | 11.8 | 26.7 | 31.9 | 0.6 | 55.9* | 117.0*
CC1(C)CN(c2ccccc2)N(C(=O)c2ccc(F)cc2)C1=O | 14.3 | 3.2 | -11.5 | 0.0 | 17.0 | 91.7*
CCOC(=O)C1CCN(C(=O)C(=O)c2cn(CC(=O)N3CCCCCC3)c3ccccc23)CC1 | 3.2 | · | 7.4 | -0.1 | 62.2* | ·
Cc1ccc2sc(N(CCCN(C)C)C(=O)CN3C(=O)c4ccccc4C3=O)nc2c1C | · | 94.2* | 2.1 | 0.0 | 57.6* | -22.6
CC(=O)Nc1ccc(OCC(O)Cn2c3ccccc3c3ccccc32)cc1 (configuration not stated) | -6.5 | 41.0 | -1.0 | -7.5 | 31.9 | 52.2
CCCn1c(-c2cccs2)nc2ccccc21 | -20.4 | 14.6 | 0.4 | 0.3 | 2.2 | 28.9
C=CCn1c(CCC(=O)O)ccc1-c1ccccc1 | -8.4 | 21.4 | -2.1 | 0.0 | 9.0 | 3.1
O=C(/C=C/c1ccc(OC2CSC2)cc1)c1ccccc1 | 46.5 | 14.7 | 1.7 | 0.0 | 14.3 | -2.5
COCC(C)n1c(SCC(=O)NNC(=O)c2ccc(F)cc2)nc2ccccc2c1=O (configuration not stated) | 346.4* | -3.9 | -3.2 | 0.5 | 4.2 | 0.0
Cc1cccc2cc(-c3ccccc3)c(-c3ccccc3)c[n+]12 | 33.1 | 72.2* | 99.0* | -0.1 | 51.7 | 11.9
CN(C)CCCN(C(=O)c1ccco1)c1nc2c(F)cccc2s1 | -14.2 | -4.6 | -4.8 | 0.1 | ? | -8.1
CCOC(=O)C1CCCN(C(=O)C2CCC(CNS(=O)(=O)c3ccc(NC(C)=O)cc3)CC2)C1 (configuration not stated) | 281.7* | 6.9 | 3.0 | -0.1 | -5.0 | -7.7
O=C(CN1C(=O)c2ccccc2C1=O)N1CCN(C2c3ccccc3-c3ccccc32)CC1 | -1.3 | 32.5 | -3.0 | -0.1 | 3.0 | -4.2
COc1ccc(C2=NN(C(=O)COC(=O)c3ccc(S(C)(=O)=O)c([N+](=O)[O-])c3)C(c3ccco3)C2)cc1 (configuration not stated) | -3.0 | · | -11.1 | 0.2 | · | 95.9*
CC(C)N(Cc1nc(-c2ccccc2)no1)C(=O)CN(C)S(=O)(=O)c1ccc(Br)cc1 | 19.8 | 6.1 | 2.2 | 0.2 | -9.3 | ·
SMILES | Mot1-301 SUMO | WT yeast gro inh | Beta cell apopt | Efflux pump mplx | T cruzi repl | CSC inhib
Cc1cc(O)c(NC(=S)NC(=O)c2ccc(-c3ccc(Cl)cc3)o2)cc1C | -0.1 | 76.9* | 0.5 | 0.0 | -8.1 | 4.6
Cc1ccc(C(C)C)c(OCc2nn(CC(=O)c3ccc(OC(F)F)cc3)c3[n+]2CCCCC3)c1 | -22.0 | 44.2 | 113.5* | 0.2 | ? | 94.5*
CCc1ccc(CN2CCCC(CNC(=O)c3cccc(OC)c3OC)C2)cc1 (configuration not stated) | 13.2 | · | 5.0 | 0.1 | 61.3* | -4.6
O=C(Nc1ccc(Cn2ccnc2)cc1)c1cccc(C(F)(F)F)c1 | 35.6 | · | · | 0.0 | 38.0 | ·
O=C1CN(C(=O)c2ccc(F)cc2)c2ccccc2N1 | -7.9 | · | · | -0.3 | -11.5 | -3.0
COc1ccc(OCC(=O)Nc2cc(NC(=O)c3ccco3)ccc2OC)cc1 | -5.6 | · | 2.8 | 0.0 | 12.6 | 6.7
COc1cc(OC)cc(-c2sc3ccc(OC)cc3c2-c2ccc(O)cc2)c1 | 19.6 | · | 1.9 | 0.0 | · | 136.1*
Cc1noc(C(=O)N2CCN(Cc3ccc4c(c3)OCO4)CC2)c1Cl | -8.0 | · | -0.2 | 0.9 | -12.3 | -5.0
O=C(Nc1ccc(Nc2ccccc2)cc1)c1ccc(Cl)cc1 | 27.7 | · | 13.6 | -0.1 | 12.8 | 41.2
COc1cc(/C=N/O)ccc1Oc1cnccn1 | 9.7 | · | -3.9 | -0.2 | -6.5 | -1.7
CC(=O)Nc1ccc(C(=O)NC2CCCC2)cc1 | 11.3 | -18.5 | -3.2 | 0.1 | · | 1.5
S=C(NC1CCCCC1)N(CCc1ccccc1)CCc1ccccc1 | 21.4 | 62.5* | 31.7 | 0.1 | 46.8 | 32.8
CCCCN(C(=O)c1ccc([N+](=O)[O-])s1)c1c(N)n(CC(C)C)c(=O)[nH]c1=O | · | · | · | -0.1 | 7.8 | -2.5
COc1ccc(OC)c(NC(=O)c2nc(-c3ccccc3)oc2C)c1 | -25.7 | 3.1 | -0.5 | -0.1 | -7.0 | -20.9
CCN(CC)c1ccc(/C=C2\SC(=O)N(C(C)C)C2=O)o1 | 0.1 | · | 59.9 | 0.0 | 56.3* | 10.7
CN(C)c1ccc(NC2=C(Cl)C(=O)c3ccccc3C2=O)cc1 | -26.6 | 19.9 | -20.9 | -0.2 | 50.9 | 147.1*
Cc1ccc(S(=O)(=O)NCCSCc2ccccc2)cc1 | 524.2 | 14.5 | 0.3 | 0.1 | -5.6 | ·
Cc1ccccc1/C=N/NC(=O)Cc1ccc(Cl)cc1 | -0.6 | 3.1 | -1.9 | 0.0 | 0.7 | -7.2
Cc1ccc(-c2cc(-c3ccccc3)nc(NN)n2)cc1 | 13.0 | · | 1.1 | 0.1 | 10.9 | 82.7*
CCCCSCCCNC(=O)Nc1ccc(C)c(C)c1 | 9.8 | 27.6 | -3.2 | 0.1 | -6.5 | -22.7
COc1ccc(C(=O)N2CCCC(CNC(=O)c3ccc(F)cc3)C2)cc1OC (configuration not stated) | · | · | · | 0.3 | -18.0 | ·
COc1cc(C(=O)NNC(=O)c2ccc(F)cc2)ccc1OCC(=O)N1CCOCC1 | -8.7 | · | -2.9 | -0.3 | · | 0.9
O=C(c1cc(COc2cccc3cnccc23)on1)N1CCCC(CCCO)C1 (configuration not stated) | 9.8 | · | 117.0* | -0.1 | -20.5 | 10.5
COc1cc2nc(N(C)C)nc(N)c2cc1OC | 0.8 | -7.3 | 21.7 | -0.1 | 62.8* | -12.6
Fc1ccc(C2=NN(c3ccccc3)C(c3ccco3)C2)cc1 (configuration not stated) | -2.5 | 50.2 | 0.2 | 0.1 | 3.1 | -8.1
COc1cccc(-c2ccc(C#N)c(OC(=O)c3c(Cl)cccc3Cl)n2)c1 | -9.6 | 62.3* | -3.0 | -0.1 | 16.4 | 76.5*
CC1CN(c2oc(Cc3cccc4ccccc34)nc2C#N)CC(C)O1 (configuration not stated) | 4.9 | 60.5* | 5.3 | 0.1 | 5.4 | -8.3
